From ChEMBL document CHEMBL3769342, “Supramolecular Inhibition of Neurodegeneration by a Synthetic Receptor” (ACS Med Chem Lett, 2015)
The source made the active and inactive calls. The rule behind the calls is not given here.

Columns and labels:
[1] = Binding affinity to MPTP at 0.5 equivalents of compound by 1H NMR analysis
[2] = Binding affinity to MPTP assessed as upfield shift resonance at 1.2 equivalents of compound by 1H NMR analysis
[3] = Binding affinity to MPP+ assessed as upfield shift resonance at 1.2 equivalents of compound by 1H NMR analysis
[4] = Binding affinity to MPTP in PBS buffer solution at pH 7.4 by UV-vis titration method
Summary of the method: (§1)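 UV-vis titration in 0.01 M PBS, pH 7.4: host added in increasing amounts to the guest solution. Guest absorbance followed at 242 nm, plotted against host concentration and fitted by nonlinear least squares to a 1:1 model to give Ka.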

[5] = Binding affinity to MPP+ in PBS buffer solution at pH 7.4 by UV-vis titration method; summary of the method: as §1
[6] = Binding affinity to MPTP by ESI-MS analysis
[7] = Binding affinity to MPP+ by ESI-MS analysis
Danio rerio [8] = species on record: Danio rerio; test: Neuroprotective activity against MPTP-induced tyrosine hydroxylase deficiency in zebrafish larval brain assessed as tyrosine hydroxylase viability in neuron at 100 uM after 48 hrs by immunofluorescence assay (reference value: 49.93 +/- 5.26%); assay type: functional
Danio rerio [9] = species on record: Danio rerio; test: Neurotoxicity in zebrafish model of MPTP-induced tyrosine hydroxylase defeciency assessed as phenotypic changes at 100 uM after 48 hrs by immunofluorescence assay; assay type: organism-based; settings: in vivo
[10] = Neurotoxicity in zebrafish larvae assessed as tyrosine hydroxylase viability in neuron at 100 uM after 48 hrs by immunofluorescence assay relative to control; assay type: organism-based, Danio rerio; settings: tyrosine hydroxylase-positive neurons, read-out: Activity
Danio rerio [11] = species on record: Danio rerio; test: Neuroprotective activity against MPTP-induced locomotion defeciency in zebrafish larvae assessed as swimming distance at 100 uM incubated for 5 days measured for 45 mins by automated video tracking system based method (reference value: 1368.76 +/- 404.62 cm); assay type: functional
Danio rerio [12] = species on record: Danio rerio; test: Neurotoxicity in zebrafish larvae assessed as swimming distance at 100 uM incubated for 5 days measured for 45 mins by automated video tracking system based method (reference value: 3773.21 +/- 386.24 cm); assay type: ADME, organism-based; settings: in vivo

- Activity [1]: Active
- Activity [2]: < 1 ppm
- Activity [3]: Active
- Ka [4]: 4.8 ×10⁴ /M
- Ka [5]: 1.05 ×10⁵ /M
- Activity [6]: Active
- Activity [7]: Active
Structure (SMILES): O=C1N2CN3C(=O)N4CN5C(=O)N6CN7C(=O)N8CN9C(=O)N%10CN%11C(=O)N%12CN%13C(=O)N%14CN1[C@H]1[C@@H]2N2CN%15C(=O)N(CN%16C(=O)N(CN%17C(=O)N(CN%18C(=O)N(CN%19C(=O)N(CN%20C(=O)N(CN1C2=O)[C@H]%14[C@@H]%20%13)[C@H]%12[C@@H]%19%11)[C@H]%10[C@@H]%189)[C@H]8[C@@H]%177)[C@H]6[C@@H]%165)[C@H]4[C@@H]%153
- Activity (Danio rerio [8]): 79.44%
- Activity (Danio rerio [9]): Non-toxic
- viability at 48 h, 100 µM [10]: 91%
- Activity (Danio rerio [11]): 3487.02 cm
- Activity (Danio rerio [12]): 4167.89 cm
